# Screening data from PubChem.
# Compounds with a hit are over-represented: about 3.7% of the library has one in this group of screens.
# KCNK3 inh – human KCNK3 channel inhibitors, primary screen, CHO cells, FluxOR thallium flux, B-score; FluxOR fluorescence; stronger effect = lower value; B-score at 10 µM; 340,000 compounds, 0.84% hits;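 active = B-score under library mean minus 4 SD, starting fluorescence ratio at most library mean plus 5 SD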;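 also: more negative B-score means stronger inhibition of thallium flux through KCNK3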
# KCNQ1 inh – inhibitors of human KCNQ1 channel, primary screen, cell-based, thallium flux, high-throughput; 310,000 compounds, 1.3% hits; B-score at 10 µM; AID 2642, 2010; CHO-K1 KCNQ1, FluxOR thallium flux fluorescence; stronger effect = higher value;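 active = compounds whose thallium flux B-score, printed positive for inhibition, exceeds three library SD while starting fluorescence stays within three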;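 also: channel opened by potassium depolarization with thallium stimulus after 20 min compound exposure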
# Kir21 block – inhibitors of mouse Kir2.1 inward-rectifier potassium channel. Inward rectifier potassium channel 2 (Mus musculus), P35561. AID 1672, 2009. 310,000 compounds, 0.85% hits. B-score at 10 µM. HEK293-Kir2.1, FluxOR thallium flux fluorescence; stronger effect = lower value;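 active = fluorescence ratio B-score at or below minus 3 SD of library scores, with starting-brightness B-score within 2 SD, cut at about -4.2 in these data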;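 also: channel flux triggered by added potassium and thallium sulfate stimulus; B-score of peak minus minimum fluorescence over baseline after thallium stimulus; more negative B-score means stronger Kir2.1 block with less thallium influx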
# Target sequence (P35561 whole entry, looked up): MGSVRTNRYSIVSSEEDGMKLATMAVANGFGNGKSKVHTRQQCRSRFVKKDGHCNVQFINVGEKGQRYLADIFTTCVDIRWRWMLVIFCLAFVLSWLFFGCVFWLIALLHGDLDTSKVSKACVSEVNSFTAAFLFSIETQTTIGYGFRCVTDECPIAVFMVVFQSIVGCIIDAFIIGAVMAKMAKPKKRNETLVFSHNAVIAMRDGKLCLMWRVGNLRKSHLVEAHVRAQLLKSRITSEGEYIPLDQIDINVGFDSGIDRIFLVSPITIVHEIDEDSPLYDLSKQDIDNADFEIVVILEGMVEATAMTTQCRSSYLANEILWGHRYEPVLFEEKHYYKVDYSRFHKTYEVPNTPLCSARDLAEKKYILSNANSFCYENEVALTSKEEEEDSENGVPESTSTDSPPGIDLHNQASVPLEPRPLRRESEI
# KCNK9 block – KCNK9 potassium channel inhibitors, primary screen, HEK293 cells, thallium flux | Potassium channel subfamily K member 9 (Homo sapiens), Q9NPC2 | FluxOR thallium flux fluorescence; stronger effect = lower value | B-score at 10 µM | 310,000 compounds, 1.2% hits;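 active = ratio B-score over 3 SD below the library mean, with starting fluorescence within 5 SD of its mean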;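 also: negative B-score means less thallium flux so channel inhibition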
# hERG protect – hERG rescue from dofetilide block, primary screen, cell-based, CHO-hERG, FluxOR thallium flux, dofetilide IC70; Voltage-gated inwardly rectifying potassium channel KCNH2 (Homo sapiens), Q12809; dofetilide IC70 present; activation (rescue from dofetilide block), less the hit threshold, % at 10 µM; 310,000 compounds, 0.51% hits;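 active = activation above the mean of controls blocked by dofetilide plus 5 SD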;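 also: thallium influx through hERG after potassium depolarization seen as dye fluorescence rise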
# KCNQ1 pot – potentiators or activators of KCNQ1 channel, primary screen, cell-based, thallium flux, high-throughput | Potassium voltage-gated channel subfamily KQT member 1 (Homo sapiens), P51787 | CHO-K1 KCNQ1, thallium flux FluxOR fluorescence; stronger effect = higher value | B-score at 10 µM | 310,000 compounds, 0.35% hits | AID 2648, 2010;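 active = fluorescence ratio B-score, a plate-corrected score, at least three library SD, with initial intensity B-score within 5 SD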
#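 Assay system: CHO-K1 cells stably expressing KCNQ1; Medium: assay buffer with matched DMSO; Also added: K+/Tl+ depolarizing stimulus; Dosing: single dose; Timing: dye 90 min, compound 20 min, room temperature; Measured by: kinetic FluxOR thallium fluorescence, 10-s 1-Hz baseline, 110-s post-stimulus read; Read-out: peak-minus-minimum fluorescence over initial fluorescence, negative-control normalized, B-scored.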
# A number is an active result; 0 = inactive; - = not tested or not shown.
SMILES,KCNK3 inh,KCNQ1 inh,Kir21 block,KCNK9 block,hERG protect,KCNQ1 pot
O=C(O)C(c1ccccc1)C(O)C1CCCC1 (stereo unspecified),0,-,-,-,-,-
CCc1ccccc1NS(=O)(=O)c1cccc2nsnc12,0,0,-5.4,0,0,0
CCOc1cc(N2CCOCC2)c(OCC)cc1NC(=O)COC(=O)CCn1c(C)csc1=O,0,0,0,0,0,0
O=C(NC(Nc1nc2ccc([N+](=O)[O-])cc2s1)(C(F)(F)F)C(F)(F)F)c1cccnc1,0,12,-5.7,0,0,0
Cc1c(/C=N/NC(=O)c2ccc(O)cc2)c2ccccn2c1C(=O)c1ccc(F)cc1,0,0,0,0,0,0
Cc1ccccc1-n1c(C)cc(/C=N/NC(=O)c2ccncc2)c1C,0,0,0,0,0,11
Cc1cccn2c(=O)c3cc(C(=O)N4c5ccccc5CC4C)n(C)c3nc12 (stereo unspecified),0,0,0,0,9.2,0
Cc1nc2cc(-c3ccc(Cl)cc3)nn2c(NCCN(C)C)c1C,0,0,-4.6,0,0,0
Cc1ccc2nc(C(=O)N3CCc4c([nH]c5ccccc45)C3c3ccccn3)cn2c1 (stereo unspecified),0,0,0,0,0,0
COc1ccccc1NC(=O)c1ccccc1NS(C)(=O)=O,0,0,0,0,0,0
O=C(CSCc1ccc([N+](=O)[O-])cc1)NC1CC1,0,0,0,0,0,0
Cc1ccc(C)c2sc(NC(=O)c3nc4ccccc4s3)nc12,0,0,0,0,8.9,25
Nc1nc(Nc2ccccc2)nc(NCc2ccccc2)c1[N+](=O)[O-],0,0,0,0,0,0
CNCCCCOc1ccc(C(C)(C)C)cc1Cl,0,0,-4.9,0,0,0
COc1ccc(-c2csc(NC(=O)C3CSC4(C)CCC(=O)N34)n2)c(OC)c1 (stereo unspecified),0,0,0,0,0,0
O=C(NC(=S)NCCc1ccccc1)c1cccc(Cl)c1,0,0,0,0,12,9
CC(NC(=O)Nc1ccc([N+](=O)[O-])cc1)C(c1ccccc1)N1CCOCC1 (stereo unspecified),0,0,0,0,0,0
OC(CNCc1cccc(Br)c1)c1ccccc1 (stereo unspecified),0,0,-4.3,0,0,0
CC(CCN1C(Nc2ccccc2)=NC[C@@H]1Cc1ccccc1)c1ccccc1 (stereo partly specified),0,0,-7.2,0,0,0
COc1ccc(C2c3ccc4ccccc4c3Oc3ncn(CCN(C)C)c(=N)c32)cc1 (stereo unspecified),0,0,-4.28,0,0,0
Cc1cc(OCC(O)CNC(C)c2ccccc2)ccc1C(C)C (stereo unspecified),0,0,-10,0,0,0
CCOC(=O)C1=CN(Cc2cccc(F)c2)S(=O)(=O)N(CC)C1c1ccc(Br)cc1F (stereo unspecified),0,-,-,-,-,-
CC(Sc1nnc(Cn2c(=O)sc3ccccc32)n1C)c1ccccc1 (stereo unspecified),0,0,-4.2,0,0,0
N#CC1=C(N)NC(SCC(=O)Nc2ccccc2)=C(C#N)C12CCCC2,0,10,0,0,0,0
COc1ccc(-c2nc3ccccc3[nH]2)cc1,0,0,0,0,0,0
SMILES,KCNK3 inh,KCNQ1 inh,Kir21 block,KCNK9 block,hERG protect,KCNQ1 pot
COc1ccc(-c2csc(NC(=O)C3CCCCN3S(=O)(=O)c3ccccc3)n2)cc1 (stereo unspecified),0,0,0,0,0,151
S=c1[nH]nc(-c2cccs2)n1/N=C/c1c(Cl)cccc1Cl,0,0,0,0,32.2,37
COc1ccc(Oc2nc(-c3ccccc3)ncc2C(=O)O)cc1,0,0,0,0,0,0
C[C@]12CCC(=O)C=C1CC[C@@H]1[C@@H]2[C@@H](O)C[C@]2(C=O)[C@@H](C(=O)CO)CC[C@@H]12,0,0,0,0,0,0
Cc1c(N=C2N=C(NC(=O)NC(C)(C)C)c3ccccc32)c(=O)n(-c2ccccc2)n1C,0,0,0,0,0,0
Cc1ccccc1CN(C)CC(=O)NC(C)CCc1ccccc1 (stereo unspecified),0,0,-11,0,0,0
COC(=O)[C@H](CC(C)C)NC(=O)Cn1cnc2c(NCc3ccccc3)ncnc21,0,-,-,-,-,-
Cc1ccc(OCC(O)CN2CCN(Cc3ccc4c(c3)OCO4)CC2)cc1C (stereo unspecified),0,0,0,0,0,0
NC(CCCCc1ccccc1)c1cccc2ccccc12 (stereo unspecified),-,0,-11.4,0,0,0
CC1(C)Cc2c(cnn2-c2ccccc2)C(NC(=O)CCCN2CCCC2=O)C1 (stereo unspecified),0,0,0,0,0,0
Cc1cccc(NC(=O)CSc2nnc(C3CC3)n2CC2CCCO2)c1C (stereo unspecified),0,0,0,0,0,0
Cc1cc(Sc2ncnc(N)c2[N+](=O)[O-])ncn1,0,6,0,0,0,0
CCC(C)c1ccccc1OCCCNC1CCCC1 (stereo unspecified),0,0,-5.94,0,0,0
Cc1ccnc(NC(=O)C2CCN(S(=O)(=O)c3ccc(C)c(C)c3)CC2)c1,0,0,0,0,0,0
CCOC(=O)C1(Cc2ccc(Cl)cc2)CCN(C(C)Cc2ccc(O)c(OC)c2)CC1 (stereo unspecified),0,13,0,0,0,0
NC(=O)CC(NC(=O)Cc1ccc(Br)cc1)c1ccc(NCc2ccc(F)cc2)c([N+](=O)[O-])c1 (stereo unspecified),0,0,0,0,0,0
CCOc1ccc(N(CC(=O)Nc2ccccc2C(=O)N2CCOCC2)S(=O)(=O)c2ccc(F)cc2)cc1,0,0,0,0,0,0
CCOc1ccc(N(CC(=O)Nc2ccc(OC)cc2OC)S(=O)(=O)c2c(C)[nH]c(=O)[nH]c2=O)cc1,0,0,0,0,0,0
CC(C)c1ccc2oc(=O)cc(CN3CCCCC3)c2c1,0,0,0,0,0,0
Fc1ccc(Nc2c3c(nc4ccccc24)CCC3)cc1,0,0,-5.1,0,0,0
c1ccc2c(NCCc3c[nH]c4ccccc34)c3ccccc3nc2c1,0,7,-12,0,0,0
Cc1onc(-c2ccccc2)c1C(=O)Nc1ccc(Cl)c(S(=O)(=O)N2CCOCC2)c1,0,-,-,-,-,-
CCOc1ccc(/C=C/[N+](=O)[O-])c2ccccc12,0,0,-8.3,0,0,0
COc1ccc(Br)cc1CN(C)CC(O)COc1ccc(Br)cc1 (stereo unspecified),0,0,-6.5,0,0,0
CCc1ccc(N=C2NC(=O)/C(=C/c3ccc(OCC(=O)O)cc3)S2)cc1,0,0,0,0,0,0
c1ccc2oc(-c3[nH]ncc3CN3CCSCC3)cc2c1,0,0,0,0,0,0
